Measured values as given in publication PMC4929832 (Nature, 2016).

Columns and labels:
[1] = target: RIPK2 (Homo sapiens, UniProt O43353); assay: kinase panel; type: biochemical
[2] = target: TNK2 (Homo sapiens, UniProt Q07912); assay: kinase panel; type: biochemical
[3] = target: AKT3 (Homo sapiens, UniProt Q9Y243); assay: kinase panel; type: biochemical
[4] = target: NEK9 (Homo sapiens, UniProt Q8TD19); assay: kinase panel; type: biochemical
[5] = target: PRKD2 (Homo sapiens, UniProt Q9BZL6); assay: kinase panel; type: biochemical
[6] = target: EPH-A3 (Homo sapiens, UniProt P29320); assay: kinase panel; type: biochemical
[7] = target: Phosphodiesterase 4D (Homo sapiens, UniProt Q08499); assay: Phosphodiesterase 4D assay; type: biochemical
[8] = target: JNK1 (Homo sapiens, UniProt P45983); assay: kinase panel; type: biochemical
[9] = target: INSR (Homo sapiens, UniProt P06213); assay: kinase panel; type: biochemical
[10] = target: ARK5 (Homo sapiens, UniProt O60285); assay: kinase panel; type: biochemical
[11] = target: PRAK (Homo sapiens, UniProt Q8IW41); assay: kinase panel; type: biochemical
[12] = target: AMP-A2B1G1 (Homo sapiens, UniProt P54646); assay: kinase panel; type: biochemical
[13] = target: COX-1 (Homo sapiens, UniProt P23219); assay: COX-1 assay; type: biochemical
[14] = target: TRKC (Homo sapiens, UniProt Q16288); assay: kinase panel; type: biochemical
[15] = target: GSK-3-BETA (Homo sapiens, UniProt P49841); assay: kinase panel; type: biochemical
[16] = target: PRKD3 (Homo sapiens, UniProt O94806); assay: kinase panel; type: biochemical
[17] = target: CHEK2 (Homo sapiens, UniProt O96017); assay: kinase panel; type: biochemical
[18] = target: FGFR3 (Homo sapiens, UniProt P22607); assay: kinase panel; type: biochemical
[19] = target: P70S6K2 (Homo sapiens, UniProt Q9UBS0); assay: kinase panel; type: biochemical
P70S6K2, sequence (Q9UBS0 whole entry): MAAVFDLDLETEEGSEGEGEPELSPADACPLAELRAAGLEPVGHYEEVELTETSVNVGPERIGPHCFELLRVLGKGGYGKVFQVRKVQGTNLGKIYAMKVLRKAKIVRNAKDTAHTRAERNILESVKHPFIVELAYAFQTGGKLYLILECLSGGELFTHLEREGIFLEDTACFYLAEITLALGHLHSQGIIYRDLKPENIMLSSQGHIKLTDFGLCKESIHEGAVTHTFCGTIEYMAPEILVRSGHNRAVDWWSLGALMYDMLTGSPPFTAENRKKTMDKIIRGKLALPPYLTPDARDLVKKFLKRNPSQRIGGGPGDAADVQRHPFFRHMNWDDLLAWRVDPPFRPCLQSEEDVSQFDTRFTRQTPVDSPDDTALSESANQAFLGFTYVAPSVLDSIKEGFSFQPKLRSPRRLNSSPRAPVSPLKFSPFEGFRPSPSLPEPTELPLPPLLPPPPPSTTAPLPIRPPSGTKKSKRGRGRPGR

[20] = target: PAK3 (Homo sapiens, UniProt O75914); assay: kinase panel; type: biochemical
[21] = target: FER (Homo sapiens, UniProt P16591); assay: kinase panel; type: biochemical
[22] = target: SIK (Homo sapiens, UniProt P57059); assay: kinase panel; type: biochemical
SIK, sequence (P57059 whole entry): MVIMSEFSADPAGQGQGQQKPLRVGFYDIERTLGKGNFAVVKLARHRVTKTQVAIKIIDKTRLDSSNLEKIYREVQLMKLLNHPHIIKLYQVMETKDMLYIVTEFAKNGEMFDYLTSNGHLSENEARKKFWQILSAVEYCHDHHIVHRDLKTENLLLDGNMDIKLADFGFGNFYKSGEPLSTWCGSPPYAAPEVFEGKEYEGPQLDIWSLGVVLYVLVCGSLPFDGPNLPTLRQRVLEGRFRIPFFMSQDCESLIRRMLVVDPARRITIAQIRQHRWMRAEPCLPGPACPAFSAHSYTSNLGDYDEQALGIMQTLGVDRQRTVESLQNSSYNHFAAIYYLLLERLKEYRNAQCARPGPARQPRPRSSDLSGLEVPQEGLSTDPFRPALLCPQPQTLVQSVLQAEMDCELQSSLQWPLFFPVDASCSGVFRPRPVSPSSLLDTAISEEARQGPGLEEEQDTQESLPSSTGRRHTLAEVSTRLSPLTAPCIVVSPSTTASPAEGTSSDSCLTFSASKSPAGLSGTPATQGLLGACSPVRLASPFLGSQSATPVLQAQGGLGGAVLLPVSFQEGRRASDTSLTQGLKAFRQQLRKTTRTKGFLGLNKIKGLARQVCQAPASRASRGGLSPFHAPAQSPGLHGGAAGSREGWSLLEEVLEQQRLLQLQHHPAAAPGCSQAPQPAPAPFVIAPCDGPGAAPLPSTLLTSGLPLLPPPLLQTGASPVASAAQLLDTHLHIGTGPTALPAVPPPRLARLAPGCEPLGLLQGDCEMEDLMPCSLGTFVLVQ

[23] = test system: EGFR signaling in L858R/T790M/C797S mice; assay: Pharmacodynamic study, western blotting of tumor nodules; type: in vivo, mouse; settings: EAI045 in combination with cetuximab, 2 doses
Summary of the method: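 Transgenic mice were induced at 6 weeks: exon19del/T790M by doxycycline diet, L858R/T790M/C797S by intranasal Ad-Cre. […] Tumor nodules were lysed and protein-equalized for western blotting. Bands were detected by HRP chemiluminescence. Multiple independent tumors were analyzed.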

[24] = target: EPH-B1 (Homo sapiens, UniProt P54762); assay: kinase panel; type: biochemical
[25] = target: PAK1 (Homo sapiens, UniProt Q13153); assay: kinase panel; type: biochemical
[26] = target: JNK2 (Homo sapiens, UniProt P45984); assay: kinase panel; type: biochemical
[27] = target: MAPK3 (Homo sapiens, UniProt P27361); assay: kinase panel; type: biochemical
[28] = target: FGFR2 (Homo sapiens, UniProt P21802); assay: kinase panel; type: biochemical
[29] = target: PHK-GAMMA2 (Homo sapiens, UniProt P15735); assay: kinase panel; type: biochemical
[30] = target: CLK1 (Homo sapiens, UniProt P49759); assay: kinase panel; type: biochemical
[31] = target: ROCK2 (Homo sapiens, UniProt O75116); assay: kinase panel; type: biochemical
ROCK2, sequence (O75116 whole entry): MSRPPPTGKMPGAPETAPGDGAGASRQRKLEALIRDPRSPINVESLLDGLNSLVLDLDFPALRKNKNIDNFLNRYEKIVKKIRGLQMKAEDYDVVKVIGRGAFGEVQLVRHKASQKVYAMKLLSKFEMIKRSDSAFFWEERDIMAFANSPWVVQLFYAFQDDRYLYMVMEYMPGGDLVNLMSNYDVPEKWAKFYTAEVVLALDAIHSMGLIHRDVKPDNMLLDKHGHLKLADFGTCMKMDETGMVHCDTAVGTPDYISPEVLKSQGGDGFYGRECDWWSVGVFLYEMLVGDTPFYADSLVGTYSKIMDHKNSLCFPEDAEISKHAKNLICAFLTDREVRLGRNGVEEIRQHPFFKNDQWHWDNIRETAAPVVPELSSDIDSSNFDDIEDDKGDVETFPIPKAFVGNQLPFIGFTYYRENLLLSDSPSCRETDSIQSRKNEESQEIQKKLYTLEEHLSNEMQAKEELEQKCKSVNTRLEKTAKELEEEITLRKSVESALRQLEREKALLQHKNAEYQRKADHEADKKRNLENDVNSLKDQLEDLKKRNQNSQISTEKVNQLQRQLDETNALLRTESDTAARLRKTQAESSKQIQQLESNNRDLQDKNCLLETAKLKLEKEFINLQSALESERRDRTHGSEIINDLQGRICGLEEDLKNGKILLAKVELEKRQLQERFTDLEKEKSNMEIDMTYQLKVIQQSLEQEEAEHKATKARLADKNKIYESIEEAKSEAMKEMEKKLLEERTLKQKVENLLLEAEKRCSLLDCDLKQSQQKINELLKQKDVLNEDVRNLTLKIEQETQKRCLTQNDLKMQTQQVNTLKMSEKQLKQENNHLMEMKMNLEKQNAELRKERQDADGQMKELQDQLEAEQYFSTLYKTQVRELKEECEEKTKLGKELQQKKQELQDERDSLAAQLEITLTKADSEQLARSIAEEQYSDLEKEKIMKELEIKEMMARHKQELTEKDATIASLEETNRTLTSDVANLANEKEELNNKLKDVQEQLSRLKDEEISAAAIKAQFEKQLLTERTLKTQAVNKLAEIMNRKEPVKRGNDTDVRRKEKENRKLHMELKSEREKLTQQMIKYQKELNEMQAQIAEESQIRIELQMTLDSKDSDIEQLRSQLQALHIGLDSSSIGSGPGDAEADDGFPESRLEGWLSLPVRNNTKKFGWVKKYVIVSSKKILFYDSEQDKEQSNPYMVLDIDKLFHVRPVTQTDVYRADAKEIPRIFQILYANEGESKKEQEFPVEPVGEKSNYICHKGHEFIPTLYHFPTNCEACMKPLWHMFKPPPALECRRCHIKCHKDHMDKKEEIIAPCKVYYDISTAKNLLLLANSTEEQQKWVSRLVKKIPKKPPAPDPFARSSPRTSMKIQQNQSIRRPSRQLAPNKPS

[32] = target: NEK2 (Homo sapiens, UniProt P51955); assay: kinase panel; type: biochemical
[33] = target: H1 receptor (Homo sapiens, UniProt P35367); assay: H1 receptor calcium assay; type: cell-based
[34] = target: PKC-THETA (Homo sapiens, UniProt Q04759); assay: kinase panel; type: biochemical
PKC-THETA, sequence (Q04759 whole entry): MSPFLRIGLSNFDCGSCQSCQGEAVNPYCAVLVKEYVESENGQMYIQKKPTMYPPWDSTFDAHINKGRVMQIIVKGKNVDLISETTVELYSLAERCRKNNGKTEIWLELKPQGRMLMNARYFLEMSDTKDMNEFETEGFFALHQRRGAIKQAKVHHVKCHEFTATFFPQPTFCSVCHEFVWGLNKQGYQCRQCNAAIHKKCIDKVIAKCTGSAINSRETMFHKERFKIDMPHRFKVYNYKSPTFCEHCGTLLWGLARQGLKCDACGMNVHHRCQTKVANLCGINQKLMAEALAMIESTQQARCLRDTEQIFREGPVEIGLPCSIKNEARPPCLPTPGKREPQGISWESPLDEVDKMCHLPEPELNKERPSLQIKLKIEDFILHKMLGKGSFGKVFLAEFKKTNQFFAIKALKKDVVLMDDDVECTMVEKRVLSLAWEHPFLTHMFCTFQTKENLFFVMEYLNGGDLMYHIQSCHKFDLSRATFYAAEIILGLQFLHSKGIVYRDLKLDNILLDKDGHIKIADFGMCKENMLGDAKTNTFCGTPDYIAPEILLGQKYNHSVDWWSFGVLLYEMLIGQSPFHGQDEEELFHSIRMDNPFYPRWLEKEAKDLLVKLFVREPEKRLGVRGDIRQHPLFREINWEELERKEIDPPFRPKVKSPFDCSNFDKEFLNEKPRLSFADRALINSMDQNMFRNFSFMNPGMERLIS

[35] = target: TXK (Homo sapiens, UniProt P42681); assay: kinase panel; type: biochemical
[36] = target: GRK7 (Homo sapiens, UniProt Q8WTQ7); assay: kinase panel; type: biochemical
[37] = test system: CYP3A4; assay: CYP3A4 Induction Reporter Gene; type: cell-based; settings: human, CYP3A4 induction reporter gene assay (cell line not given)
[38] = target: SPHK2 (Homo sapiens, UniProt Q9NRA0); assay: kinase panel; type: biochemical
[39] = target: Alpha1A adrenergic (Homo sapiens, UniProt P35348); assay: Alpha1A adrenergic calcium flux assay; type: cell-based
[40] = target: PLK4 (Homo sapiens, UniProt O00444); assay: kinase panel; type: biochemical
[41] = target: STK16 (Homo sapiens, UniProt O75716); assay: kinase panel; type: biochemical
STK16, sequence (O75716 whole entry): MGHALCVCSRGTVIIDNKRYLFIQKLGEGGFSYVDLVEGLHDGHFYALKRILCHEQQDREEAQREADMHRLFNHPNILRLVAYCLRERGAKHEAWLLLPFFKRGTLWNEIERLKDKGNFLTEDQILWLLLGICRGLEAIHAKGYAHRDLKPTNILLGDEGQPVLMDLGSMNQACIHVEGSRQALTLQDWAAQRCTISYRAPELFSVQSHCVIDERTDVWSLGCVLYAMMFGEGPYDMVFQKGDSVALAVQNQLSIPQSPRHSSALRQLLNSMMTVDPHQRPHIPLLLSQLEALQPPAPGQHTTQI

[42] = target: BLK (Homo sapiens, UniProt P51451); assay: kinase panel; type: biochemical
[43] = target: MARK1 (Homo sapiens, UniProt Q9P0L2); assay: kinase panel; type: biochemical
MARK1, sequence (Q9P0L2 whole entry): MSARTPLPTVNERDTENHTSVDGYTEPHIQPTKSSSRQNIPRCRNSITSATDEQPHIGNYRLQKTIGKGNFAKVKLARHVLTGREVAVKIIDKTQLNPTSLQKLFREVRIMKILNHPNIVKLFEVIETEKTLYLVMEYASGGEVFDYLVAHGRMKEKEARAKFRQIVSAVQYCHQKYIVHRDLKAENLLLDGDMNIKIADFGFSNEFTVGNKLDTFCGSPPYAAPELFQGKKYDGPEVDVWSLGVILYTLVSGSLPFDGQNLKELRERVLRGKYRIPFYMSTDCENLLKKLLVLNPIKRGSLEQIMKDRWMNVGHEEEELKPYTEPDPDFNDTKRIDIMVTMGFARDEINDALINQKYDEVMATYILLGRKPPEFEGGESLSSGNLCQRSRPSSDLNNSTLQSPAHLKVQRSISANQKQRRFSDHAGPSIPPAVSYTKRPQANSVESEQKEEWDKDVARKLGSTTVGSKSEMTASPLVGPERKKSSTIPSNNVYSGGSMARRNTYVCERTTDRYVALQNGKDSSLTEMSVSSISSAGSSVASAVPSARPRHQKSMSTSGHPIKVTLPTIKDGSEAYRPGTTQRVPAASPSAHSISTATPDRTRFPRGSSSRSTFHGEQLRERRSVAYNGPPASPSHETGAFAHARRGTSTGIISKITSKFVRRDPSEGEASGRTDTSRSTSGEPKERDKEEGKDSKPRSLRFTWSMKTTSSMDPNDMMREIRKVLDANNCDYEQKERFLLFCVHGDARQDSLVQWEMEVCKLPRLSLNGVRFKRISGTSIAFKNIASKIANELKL

RIPK2, sequence (O43353 whole entry): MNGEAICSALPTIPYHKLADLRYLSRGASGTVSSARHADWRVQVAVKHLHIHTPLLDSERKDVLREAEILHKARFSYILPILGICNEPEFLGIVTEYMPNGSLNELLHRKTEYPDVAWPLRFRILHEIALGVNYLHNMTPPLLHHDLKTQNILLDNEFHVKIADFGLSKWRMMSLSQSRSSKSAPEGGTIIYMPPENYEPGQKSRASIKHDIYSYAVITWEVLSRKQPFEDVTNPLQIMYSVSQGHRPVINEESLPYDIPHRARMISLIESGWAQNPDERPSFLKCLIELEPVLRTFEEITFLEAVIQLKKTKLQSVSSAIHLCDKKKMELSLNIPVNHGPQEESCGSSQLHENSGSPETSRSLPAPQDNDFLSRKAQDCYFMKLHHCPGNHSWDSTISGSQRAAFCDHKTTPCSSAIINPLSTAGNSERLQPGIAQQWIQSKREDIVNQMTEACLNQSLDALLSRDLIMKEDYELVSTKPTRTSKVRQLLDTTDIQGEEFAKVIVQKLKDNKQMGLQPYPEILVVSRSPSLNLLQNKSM

Compound: O=C(Nc1nccs1)C(c1cc(F)ccc1O)N1Cc2ccccc2C1=O (stereo not shown) [EAI045, 2-(5-fluoro-2-hydroxyphenyl)-2-(1-oxo-2,3-dihydro-1H-isoindol-2-yl)-N-(1,3-thiazol-2-yl)acetamide]
- inhibition at 1 µM [1]: 0%
- inhibition at 1 µM [2]: 2%
- inhibition at 1 µM [3]: 0%
- inhibition at 1 µM [4]: 0%
- inhibition at 1 µM [5]: 2%
- inhibition at 1 µM [6]: 1%
- IC50 [7]: > 30 µM
- inhibition at 1 µM [8]: 0%
- inhibition at 1 µM [9]: 0%
- inhibition at 1 µM [10]: 0%
- inhibition at 1 µM [11]: 0%
- inhibition at 1 µM [12]: 0%
- IC50 [13]: > 30 µM
- inhibition at 1 µM [14]: 4%
- inhibition at 1 µM [15]: 0%
- inhibition at 1 µM [16]: 0%
- inhibition at 1 µM [17]: 0%
- inhibition at 1 µM [18]: 1%
- inhibition at 1 µM [19]: 0%
- inhibition at 1 µM [20]: 0%
- inhibition at 1 µM [21]: 4%
- inhibition at 1 µM [22]: 0%
- phosphorylation of EGFR and downstream signaling proteins in tumors [23]: effectively inhibited
- inhibition at 1 µM [24]: 0%
- inhibition at 1 µM [25]: 0%
- inhibition at 1 µM [26]: 0%
- inhibition at 1 µM [27]: 0%
- inhibition at 1 µM [28]: 1%
- inhibition at 1 µM [29]: 0%
- inhibition at 1 µM [30]: 0%
- inhibition at 1 µM [31]: 0%
- inhibition at 1 µM [32]: 2%
- IC50 [33]: > 30 µM
- inhibition at 1 µM [34]: 0%
- inhibition at 1 µM [35]: 0%
- inhibition at 1 µM [36]: 0%
- IC50 [37]: > 10 µM
- inhibition at 1 µM [38]: 0%
- IC50 [39]: > 30 µM
- inhibition at 1 µM [40]: 0%
- inhibition at 1 µM [41]: 0%
- inhibition at 1 µM [42]: 3%
- inhibition at 1 µM [43]: 0%
